Assay results as given in article PMC7105014 (Journal of Functional Foods, 2011).
pIC50: −log10 of the molar value.

Columns and labels:
HCV NS3/4A protease = HCV NS3/4A protease (Hepatitis C virus genotype 1a, UniProt P27958); assay: HCV NS3/4A protease inhibition; assay type: biochemical
Outline: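 Test compound in DMSO was mixed with HCV NS3/4A protease solution (0.5 μg/ml; SensoLyte 520 kit). The reaction was started with substrate diluted 100× from a DMSO stock. After 30 min at room temperature, fluorescence was read (ex 485/em 535 nm) and corrected with a substrate blank. % inhibition was taken against a compound-free control. IC50 came from concentration–inhibition curves, with embelin as reference inhibitor.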

α-glucosidase = details: read-out: IC50 against α-glucosidase; ref Hakamata et al., 2006; cited from earlier work

Chain of HCV NS3/4A protease (P27958 1027-1657 limits assumed): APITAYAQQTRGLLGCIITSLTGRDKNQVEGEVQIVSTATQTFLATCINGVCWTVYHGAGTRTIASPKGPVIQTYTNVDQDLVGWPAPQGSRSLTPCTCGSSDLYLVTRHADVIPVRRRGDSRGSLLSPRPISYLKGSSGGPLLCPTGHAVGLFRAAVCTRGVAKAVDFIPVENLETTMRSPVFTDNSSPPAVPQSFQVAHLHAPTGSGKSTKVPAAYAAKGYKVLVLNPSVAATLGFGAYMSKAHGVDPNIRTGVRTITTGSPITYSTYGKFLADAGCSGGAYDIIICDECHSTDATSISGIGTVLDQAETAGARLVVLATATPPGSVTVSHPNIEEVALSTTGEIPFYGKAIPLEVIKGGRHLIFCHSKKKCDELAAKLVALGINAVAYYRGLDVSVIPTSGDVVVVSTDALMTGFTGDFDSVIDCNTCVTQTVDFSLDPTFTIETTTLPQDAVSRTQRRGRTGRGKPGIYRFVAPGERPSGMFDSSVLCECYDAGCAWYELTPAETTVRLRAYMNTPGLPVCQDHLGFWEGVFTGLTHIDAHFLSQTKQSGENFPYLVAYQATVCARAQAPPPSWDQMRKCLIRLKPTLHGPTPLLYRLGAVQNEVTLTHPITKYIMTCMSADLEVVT
Chain of HCV NS3/4A protease (P27958 1658-1711 partner limits assumed): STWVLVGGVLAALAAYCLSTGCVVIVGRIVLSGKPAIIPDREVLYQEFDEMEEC

| Structure (SMILES) | pIC50 (HCV NS3/4A protease) | pIC50 (α-glucosidase) |
| --- | --- | --- |
| CCCCCCCCCCCC1=C(O)C(=O)C=C(O)C1=O [Embelin, embelin] | 4.99 | – |
| Oc1cc(O)c2c(c1)O[C@H](c1ccc(O)c(O)c1)[C@@H](O)C2 [(+)-catechin] | – | < 3.30 |
